Source: ChEMBL document CHEMBL1142492 (J Med Chem, 2008)

Tests used:
Rattus norvegicus = organism: Rattus norvegicus; conditions: 3 uM
[1] = biological target: Mast/stem cell growth factor receptor Kit (Homo sapiens) (UniProt P10721); experiment: Inhibition of KIT at 3 uM
[2] = biological target: Mitogen-activated protein kinase kinase kinase 10 (Homo sapiens) (UniProt Q02779); experiment: Inhibition of MLK2 at 3 uM
[3] = biological target: Myosin light chain kinase, smooth muscle (Homo sapiens) (UniProt Q15746); experiment: Inhibition of MYLK at 3 uM
[4] = biological target: Serine/threonine-protein kinase ULK2 (Homo sapiens) (UniProt Q8IYT8); experiment: Inhibition of ULK2 at 3 uM
Sequence of Serine/threonine-protein kinase ULK2 (Homo sapiens) (Q8IYT8 whole entry): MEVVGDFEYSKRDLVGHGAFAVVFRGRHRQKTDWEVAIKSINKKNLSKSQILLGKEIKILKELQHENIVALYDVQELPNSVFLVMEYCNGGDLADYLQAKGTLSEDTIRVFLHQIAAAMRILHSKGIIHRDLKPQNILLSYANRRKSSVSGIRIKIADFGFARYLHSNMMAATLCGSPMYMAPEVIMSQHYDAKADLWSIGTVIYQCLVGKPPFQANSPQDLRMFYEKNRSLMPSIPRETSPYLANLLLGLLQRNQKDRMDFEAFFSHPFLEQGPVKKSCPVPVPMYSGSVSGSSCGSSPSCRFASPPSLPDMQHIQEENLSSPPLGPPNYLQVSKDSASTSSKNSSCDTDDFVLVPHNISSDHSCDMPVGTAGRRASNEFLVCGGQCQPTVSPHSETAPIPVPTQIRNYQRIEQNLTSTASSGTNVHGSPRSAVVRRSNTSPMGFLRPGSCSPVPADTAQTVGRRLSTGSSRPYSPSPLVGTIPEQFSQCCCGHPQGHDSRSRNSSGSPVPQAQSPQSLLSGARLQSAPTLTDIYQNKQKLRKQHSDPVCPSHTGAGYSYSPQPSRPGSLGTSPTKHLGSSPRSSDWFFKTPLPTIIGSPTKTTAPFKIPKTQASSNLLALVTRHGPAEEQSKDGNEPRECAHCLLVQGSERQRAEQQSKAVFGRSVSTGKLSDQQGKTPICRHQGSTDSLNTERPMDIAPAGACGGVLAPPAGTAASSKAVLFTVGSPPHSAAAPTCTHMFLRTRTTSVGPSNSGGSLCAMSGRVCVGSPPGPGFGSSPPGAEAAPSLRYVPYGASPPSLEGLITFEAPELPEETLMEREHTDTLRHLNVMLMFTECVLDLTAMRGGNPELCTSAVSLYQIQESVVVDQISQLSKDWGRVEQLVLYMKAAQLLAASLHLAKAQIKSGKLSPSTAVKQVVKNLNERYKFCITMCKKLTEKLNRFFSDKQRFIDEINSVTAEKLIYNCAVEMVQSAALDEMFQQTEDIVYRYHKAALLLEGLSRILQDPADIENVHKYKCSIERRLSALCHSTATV

[5] = biological target: Mitogen-activated protein kinase kinase kinase kinase 1 (Homo sapiens) (UniProt Q92918); experiment: Inhibition of MAP4K1 at 3 uM
[6] = biological target: Sodium-dependent dopamine transporter (Homo sapiens) (UniProt Q01959); experiment: Inhibition of human DAT at 3 uM
Sequence of Sodium-dependent dopamine transporter (Homo sapiens) (Q01959 whole entry): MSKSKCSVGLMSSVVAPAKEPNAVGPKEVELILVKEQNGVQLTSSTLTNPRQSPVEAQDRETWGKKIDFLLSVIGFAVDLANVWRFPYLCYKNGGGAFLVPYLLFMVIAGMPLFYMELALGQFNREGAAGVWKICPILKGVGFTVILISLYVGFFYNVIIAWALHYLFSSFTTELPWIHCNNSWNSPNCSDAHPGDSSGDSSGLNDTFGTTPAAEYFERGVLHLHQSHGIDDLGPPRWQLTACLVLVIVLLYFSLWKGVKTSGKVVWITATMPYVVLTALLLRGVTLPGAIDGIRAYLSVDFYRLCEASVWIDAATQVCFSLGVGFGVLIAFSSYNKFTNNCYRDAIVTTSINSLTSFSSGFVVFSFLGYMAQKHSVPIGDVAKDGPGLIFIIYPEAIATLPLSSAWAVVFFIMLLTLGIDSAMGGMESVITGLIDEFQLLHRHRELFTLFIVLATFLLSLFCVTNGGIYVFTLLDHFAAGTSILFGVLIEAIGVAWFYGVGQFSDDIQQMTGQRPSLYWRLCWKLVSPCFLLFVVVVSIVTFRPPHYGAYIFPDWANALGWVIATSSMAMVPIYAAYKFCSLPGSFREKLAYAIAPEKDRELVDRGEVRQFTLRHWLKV
Summary of the method: (§1)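 Counter-screen binding/enzyme panel at single 3 μM, n=2; results as percent inhibition. Species per target as listed (rat NMDA, GABAA sites; human receptors, transporters; rabbit ACE).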

[7] = biological target: Dual specificity protein kinase CLK1 (Homo sapiens) (UniProt P49759); experiment: Inhibition of CLK1 at 3 uM
[8] = biological target: Sodium-dependent noradrenaline transporter (Homo sapiens) (UniProt P23975); experiment: Inhibition of human NET at 3 uM
Summary of the method: as §1

[9] = biological target: Serine/threonine-protein kinase tousled-like 2 (Homo sapiens) (UniProt Q86UE8); experiment: Inhibition of TLK2 at 3 uM
[10] = biological target: NUAK family SNF1-like kinase 2 (Homo sapiens) (UniProt Q9H093); experiment: Inhibition of SNARK at 3 uM
[11] = biological target: Uncharacterized serine/threonine-protein kinase SBK3 (Homo sapiens) (UniProt P0C264); experiment: Inhibition of SgK110 at 3 uM
Sequence of Uncharacterized serine/threonine-protein kinase SBK3 (Homo sapiens) (P0C264 whole entry): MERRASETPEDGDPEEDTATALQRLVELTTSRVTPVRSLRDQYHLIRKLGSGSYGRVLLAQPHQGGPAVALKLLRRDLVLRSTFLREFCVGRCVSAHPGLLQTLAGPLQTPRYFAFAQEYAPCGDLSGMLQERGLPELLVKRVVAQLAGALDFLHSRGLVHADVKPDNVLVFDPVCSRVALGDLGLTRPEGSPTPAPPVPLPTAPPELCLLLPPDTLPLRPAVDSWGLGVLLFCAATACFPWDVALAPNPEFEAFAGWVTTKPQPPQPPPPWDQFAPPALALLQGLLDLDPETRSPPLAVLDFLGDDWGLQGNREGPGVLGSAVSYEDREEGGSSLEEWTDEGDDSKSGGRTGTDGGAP

[12] = biological target: Histamine H3 receptor (Homo sapiens) (UniProt Q9Y5N1); experiment: Inhibition of human histamine H3 receptor at 3 uM
Summary of the method: as §1

[13] = biological target: Serine/threonine-protein kinase PAK 3 (Homo sapiens) (UniProt O75914); experiment: Inhibition of PAK3 at 3 uM
[14] = Volume of distribution in Sprague-Dawley rat at 1 mg/kg, iv; conditions: in vivo
[15] = biological target: Calcium/calmodulin-dependent protein kinase type II subunit gamma (Homo sapiens) (UniProt Q13555); experiment: Inhibition of CAMK2G at 3 uM
[16] = biological target: Serine/threonine-protein kinase NLK (Homo sapiens) (UniProt Q9UBE8); experiment: Inhibition of NLK at 3 uM
Sequence of Serine/threonine-protein kinase NLK (Homo sapiens) (Q9UBE8 whole entry, the tested form may be a part): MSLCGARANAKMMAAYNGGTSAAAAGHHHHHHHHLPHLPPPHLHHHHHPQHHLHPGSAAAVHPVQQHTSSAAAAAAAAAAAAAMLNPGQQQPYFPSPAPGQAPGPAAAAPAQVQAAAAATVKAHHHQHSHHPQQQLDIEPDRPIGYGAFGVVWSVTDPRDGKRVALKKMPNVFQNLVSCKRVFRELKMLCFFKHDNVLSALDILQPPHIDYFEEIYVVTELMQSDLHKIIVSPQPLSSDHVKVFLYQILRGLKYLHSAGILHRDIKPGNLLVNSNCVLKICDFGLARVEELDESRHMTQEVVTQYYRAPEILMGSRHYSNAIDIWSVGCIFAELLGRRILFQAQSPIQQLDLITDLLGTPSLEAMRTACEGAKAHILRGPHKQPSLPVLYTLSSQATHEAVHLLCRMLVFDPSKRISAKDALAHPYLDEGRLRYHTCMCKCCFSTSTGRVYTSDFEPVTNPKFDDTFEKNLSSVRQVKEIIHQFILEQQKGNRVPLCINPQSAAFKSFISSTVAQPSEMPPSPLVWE

[17] = biological target: LIM domain kinase 1 (Homo sapiens) (UniProt P53667); experiment: Inhibition of LIMK1 at 3 uM
[18] = biological target: Serine/threonine-protein kinase Chk2 (Homo sapiens) (UniProt O96017); experiment: Inhibition of CHEK2 at 3 uM
[19] = biological target: MAP/microtubule affinity-regulating kinase 3 (Homo sapiens) (UniProt P27448); experiment: Inhibition of MARK3 at 3 uM
[20] = biological target: Alpha-1D adrenergic receptor (Homo sapiens) (UniProt P25100); experiment: Inhibition of human adrenergic Alpha-1D receptor at 3 uM
Sequence of Alpha-1D adrenergic receptor (Homo sapiens) (P25100 whole entry): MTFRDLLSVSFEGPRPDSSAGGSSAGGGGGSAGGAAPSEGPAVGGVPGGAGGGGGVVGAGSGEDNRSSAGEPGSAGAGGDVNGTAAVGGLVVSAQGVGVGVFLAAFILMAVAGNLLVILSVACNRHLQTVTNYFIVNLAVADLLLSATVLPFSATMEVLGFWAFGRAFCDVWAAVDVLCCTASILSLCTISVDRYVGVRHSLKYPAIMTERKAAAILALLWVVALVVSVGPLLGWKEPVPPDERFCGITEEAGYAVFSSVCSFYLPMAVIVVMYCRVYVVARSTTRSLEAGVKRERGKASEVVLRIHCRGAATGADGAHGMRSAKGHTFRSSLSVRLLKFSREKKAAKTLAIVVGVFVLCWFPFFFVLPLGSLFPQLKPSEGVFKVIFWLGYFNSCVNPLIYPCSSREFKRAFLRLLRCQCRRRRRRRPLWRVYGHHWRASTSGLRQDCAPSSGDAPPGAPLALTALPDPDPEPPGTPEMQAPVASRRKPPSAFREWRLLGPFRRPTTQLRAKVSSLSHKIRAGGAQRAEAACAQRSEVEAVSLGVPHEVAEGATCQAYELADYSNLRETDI
Summary of the method: as §1

[21] = biological target: Casein kinase I isoform delta (Homo sapiens) (UniProt P48730); experiment: Inhibition of CSNK1D at 3 uM
[22] = biological target: Serine/threonine-protein kinase D2 (Homo sapiens) (UniProt Q9BZL6); experiment: Inhibition of PRKD2 at 3 uM
[23] = biological target: ALK tyrosine kinase receptor (Homo sapiens) (UniProt Q9UM73); experiment: Inhibition of ALK at 3 uM
Homo sapiens = organism: Homo sapiens; conditions: 3 uM
[24] = biological target: Wee1-like protein kinase 2 (Homo sapiens) (UniProt P0C1S8); experiment: Inhibition of WEE2 at 3 uM
[25] = biological target: Phosphatidylinositol 4,5-bisphosphate 3-kinase catalytic subunit alpha isoform (Homo sapiens) (UniProt P42336); experiment: Inhibition of PIK3CA at 3 uM
[26] = biological target: Alpha-1B adrenergic receptor (Rattus norvegicus) (UniProt P15823); experiment: Inhibition of rat adrenergic Alpha-1B receptor at 3 uM
[27] = biological target: Tyrosine-protein kinase Srms (Homo sapiens) (UniProt Q9H3Y6); experiment: Inhibition of SRMS at 3 uM
[28] = Clearance in Sprague-Dawley rat at 1 mg/kg, iv; conditions: in vivo
[29] = biological target: Mu-type opioid receptor (Homo sapiens) (UniProt P35372); experiment: Inhibition of human mu opioid receptor at 3 uM
Summary of the method: as §1

[30] = biological target: Atypical kinase COQ8B, mitochondrial (Homo sapiens) (UniProt Q96D53); experiment: Inhibition of ADCK4 at 3 uM
Sequence of Atypical kinase COQ8B, mitochondrial (Homo sapiens) (Q96D53 whole entry): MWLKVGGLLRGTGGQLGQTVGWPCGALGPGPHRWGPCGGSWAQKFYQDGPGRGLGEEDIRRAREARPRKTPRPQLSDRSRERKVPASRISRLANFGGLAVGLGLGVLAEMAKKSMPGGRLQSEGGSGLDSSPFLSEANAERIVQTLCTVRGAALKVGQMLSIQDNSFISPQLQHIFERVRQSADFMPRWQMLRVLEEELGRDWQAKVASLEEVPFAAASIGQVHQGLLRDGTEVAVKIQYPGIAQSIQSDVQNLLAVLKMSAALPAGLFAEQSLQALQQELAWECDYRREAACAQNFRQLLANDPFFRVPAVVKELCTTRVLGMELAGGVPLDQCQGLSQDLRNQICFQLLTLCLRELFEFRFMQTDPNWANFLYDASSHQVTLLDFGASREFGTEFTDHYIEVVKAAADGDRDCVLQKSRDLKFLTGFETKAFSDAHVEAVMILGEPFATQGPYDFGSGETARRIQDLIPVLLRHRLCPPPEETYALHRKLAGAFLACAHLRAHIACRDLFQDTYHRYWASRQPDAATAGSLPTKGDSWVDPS

[31] = biological target: Tyrosine-protein kinase Yes (Homo sapiens) (UniProt P07947); experiment: Inhibition of YES at 3 uM
Sequence of Tyrosine-protein kinase Yes (Homo sapiens) (P07947 2-543 limits assumed): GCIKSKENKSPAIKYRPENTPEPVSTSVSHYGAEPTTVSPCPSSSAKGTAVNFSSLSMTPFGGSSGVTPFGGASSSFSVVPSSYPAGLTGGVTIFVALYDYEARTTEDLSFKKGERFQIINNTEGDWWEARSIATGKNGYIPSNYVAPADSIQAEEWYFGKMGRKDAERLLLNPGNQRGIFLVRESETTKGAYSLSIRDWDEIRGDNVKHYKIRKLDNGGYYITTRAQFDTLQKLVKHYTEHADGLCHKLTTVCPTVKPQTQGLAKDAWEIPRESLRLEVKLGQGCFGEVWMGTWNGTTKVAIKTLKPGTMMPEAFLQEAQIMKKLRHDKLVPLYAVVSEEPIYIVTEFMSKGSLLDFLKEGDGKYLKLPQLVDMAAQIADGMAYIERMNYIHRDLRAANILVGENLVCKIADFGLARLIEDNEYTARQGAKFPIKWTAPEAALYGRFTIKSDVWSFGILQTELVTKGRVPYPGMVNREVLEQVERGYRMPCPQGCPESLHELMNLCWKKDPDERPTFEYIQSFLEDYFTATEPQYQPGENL

[32] = biological target: Activin receptor type-1B (Homo sapiens) (UniProt P36896); experiment: Inhibition of ACVR1B at 3 uM
Sequence of Activin receptor type-1B (Homo sapiens) (P36896 whole entry): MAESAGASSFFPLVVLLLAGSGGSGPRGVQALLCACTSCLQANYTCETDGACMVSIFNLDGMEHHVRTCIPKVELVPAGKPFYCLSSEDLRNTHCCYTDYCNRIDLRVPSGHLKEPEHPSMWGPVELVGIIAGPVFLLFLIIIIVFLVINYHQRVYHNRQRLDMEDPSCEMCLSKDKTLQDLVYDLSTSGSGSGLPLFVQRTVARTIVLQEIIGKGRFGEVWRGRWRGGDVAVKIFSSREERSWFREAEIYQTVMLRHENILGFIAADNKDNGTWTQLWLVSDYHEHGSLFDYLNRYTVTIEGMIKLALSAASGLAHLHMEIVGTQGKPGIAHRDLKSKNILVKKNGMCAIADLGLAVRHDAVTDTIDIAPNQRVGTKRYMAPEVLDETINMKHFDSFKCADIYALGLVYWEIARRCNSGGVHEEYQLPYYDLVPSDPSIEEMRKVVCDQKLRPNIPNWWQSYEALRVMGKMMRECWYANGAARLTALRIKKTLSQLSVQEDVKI

[33] = biological target: Estrogen receptor (Homo sapiens) (UniProt P03372); experiment: Inhibition of human ERalpha at 3 uM
Summary of the method: as §1

[34] = biological target: Activated CDC42 kinase 1 (Homo sapiens) (UniProt Q07912); experiment: Inhibition of TNK2 at 3 uM
[35] = biological target: Phosphatidylinositol 5-phosphate 4-kinase type-2 beta (Homo sapiens) (UniProt P78356); experiment: Inhibition of PIP5K2B at 3 uM
[36] = biological target: Myosin light chain kinase family member 4 (Homo sapiens) (UniProt Q86YV6); experiment: Inhibition of SgK085 at 3 uM
[37] = biological target: Serine/threonine-protein kinase PLK1 (Homo sapiens) (UniProt P53350); experiment: Inhibition of PLK1 at 3 uM
[38] = biological target: Ephrin type-B receptor 2 (Homo sapiens) (UniProt P29323); experiment: Inhibition of EPHB2 at 3 uM
Summary of the method: (§2)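 Single-concentration kinase panel scoring: each value is the percentage of enzyme activity remaining relative to a DMSO-only control. An activity statistically indistinct from DMSO control was scored "no hit".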

in vivo = conditions: Sprague-Dawley, rat, po, 2 mg/kg
[39] = biological target: Serine/threonine-protein kinase RIO1 (Homo sapiens) (UniProt Q9BRS2); experiment: Inhibition of RIOK1 at 3 uM
[40] = biological target: Tyrosine-protein kinase ABL2 (Homo sapiens) (UniProt P42684); experiment: Inhibition of ABL2 at 3 uM
[41] = biological target: Tyrosine-protein kinase Fyn (Homo sapiens) (UniProt P06241); experiment: Inhibition of FYN at 3 uM
Summary of the method: as §2

[42] = biological target: SRSF protein kinase 1 (Homo sapiens) (UniProt Q96SB4); experiment: Inhibition of SRPK1 at 3 uM
[43] = test system: Phosphatidylinositol 4,5-bisphosphate 3-kinase catalytic subunit alpha isoform (Homo sapiens), P42336 [E545K]; experiment: Inhibition of PIK3CA E545K mutant at 3 uM
[44] = biological target: Phosphorylase b kinase gamma catalytic chain, skeletal muscle/heart isoform (Homo sapiens) (UniProt Q16816); experiment: Inhibition of PHKG1 at 3 uM

CN(C)CCOc1cc(-c2cn[nH]c2)ccc1NC(=O)C1COc2ccccc2O1 (configuration not stated) [SR-3677]
inhibition (Rattus norvegicus): 47% | inhibition [1]: < 10% | inhibition [2]: < 10% | inhibition [3]: < 10% | inhibition [4]: < 10% | inhibition [5]: < 10% | inhibition [6]: 37% | inhibition [7]: 94.9% | inhibition [8]: 16% | inhibition [9]: < 10% | inhibition [10]: < 10% | inhibition [11]: < 10% | inhibition [12]: -2% | inhibition [13]: < 10% | Vd [14]: 3 L/kg | inhibition [15]: < 10% | inhibition [16]: < 10% | inhibition [17]: < 10% | inhibition [18]: < 10% | inhibition [19]: < 10% | inhibition [20]: 43% | inhibition [21]: < 10% | inhibition [22]: < 10% | inhibition [23]: < 10% | inhibition (Homo sapiens): 12% | inhibition [24]: < 10% | inhibition [25]: < 10% | inhibition [26]: 68% | inhibition [27]: < 10% | clearance [28]: 61 mL/min/kg | inhibition [29]: 5% | inhibition [30]: < 10% | inhibition [31]: < 10% | inhibition [32]: < 10% | inhibition [33]: -2% | inhibition [34]: < 10% | inhibition [35]: < 10% | inhibition [36]: < 10% | inhibition [37]: < 10% | inhibition [38]: < 10% | Cmax (in vivo): 50 nM | inhibition [39]: < 10% | inhibition [40]: < 10% | inhibition [41]: < 10% | inhibition [42]: < 10% | inhibition [43]: < 10% | inhibition [44]: < 10%
